The record followed here is article PMC5672994 (Molecular Imaging, 2017).

One data set can be described thus: Lipophilicity. Conditions: shake-flask. In kind it is physicochemical.
The test system of a further data set is PSMA(+) LNCaP tumors. Nature of the data set: Small-animal PET imaging in mice bearing subcutaneous LNCaP tumors. Conditions: for peak (maximum) kidney uptake / time of peak kidney uptake postadministration: dynamic PET kidney TAC; for absolute tumor uptake, fold lower in comparison to ^68Ga-1 / specificity of tumor accumulation: PET; for specificity of tumor accumulation: PSMA(+) LNCaP tumors, blocking with PMPA 20 nmol/mouse; for peak tumor uptake: subcutaneous LNCaP tumor, iv. In kind it is in vivo. The procedure, abridged: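 Athymic Balb/c nude mice carried LNCaP xenografts (5.0 million cells sc, right shoulder, in Matrigel 1:1), imaged at ~200-300 mg. Dosing was by iv tail vein in PBS pH7.4: static 15.4-18.7 MBq (~0.56-0.68 nmol), dynamic ~28 MBq. Mice were under isoflurane. Dynamic scans ran 3500 s; static scans at 0.5, 1, 2 and 3 h. Decay-corrected VOI %ID/g was taken. Blocking used coinjected PMPA 20 nmol/mouse (n = 3).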

The next data set in a line: Metabolism in vivo. The settings on record: mice, 15 minutes after injection, HPLC. The method in brief: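 Mice (n = 2/group) received 7.3-11.1 MBq (0.3-0.4 nmol) of ⁶⁸Ga-radiotracer in PBS by tail-vein injection and were killed at 15 min. Heparinized blood was spun at 1700 g for 5 min. Plasma was ultrafiltered (30 kDa cutoff, 9660 g, 10 min). Filtrate and protein fractions were gamma-counted, and filtrate aliquots were analysed by RP-HPLC for metabolites.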

Data set [1] is described as follows: Stability of formulated radiotracer in saline or PBS. In kind it is physicochemical. The settings on record: incubation in saline or PBS at 37°C for over 4 hours.

`O=C([O-])CN(CCN(CC(=O)[O-])Cc1cc(CCC(=O)NCCCCCC(=O)NCCCC[C@H](NC(=O)N[C@@H](CCC(=O)O)C(=O)O)C(=O)O)ccc1[O-])Cc1cc(CCC(=O)O)ccc1[O-].[68Ga+3].[OH3+]` [^68Ga-1, ^68Ga-HBED-CC-PSMA, reference compound]: in “Lipophilicity”, the “LogD (n-octanol: PBS pH7.4)” value is reported as −4.06 ± 0.10. In the data set on PSMA(+) LNCaP tumors, the “peak (maximum) kidney uptake” value is recorded as “around 30 %ID/g” and the “time of peak kidney uptake postadministration” value is approximately 500 s. For the same compound, the “tumor-associated radioactivity after 3500 seconds” value in the data set on PSMA(+) LNCaP tumors (dynamic PET, LNCaP tumor) was more than 8.0 %ID/g.

^68Ga-DFO-pNCS-Bn-PSMA [^68Ga-7]: the “LogD (n-octanol: PBS pH7.4)” value in the data set “Lipophilicity” is listed as −2.60 ± 0.02. The “radiotracer intact in soluble fraction of the blood pool” value in the data set “Metabolism in vivo” was 100%. Also, the “absolute tumor uptake, fold lower in comparison to ^68Ga-1” value in the data set with PSMA(+) LNCaP tumors (LNCaP tumor) is on record as approximately 2.5 fold. In the data set with PSMA(+) LNCaP tumors, the “specificity of tumor accumulation” value is “specific accumulation”, the “peak (maximum) kidney uptake” value was approximately 50 %ID/g and the “time of peak kidney uptake postadministration” value is approximately 1400 s. For the same compound, the “tumor-associated radioactivity after 3500 seconds” value in the data set with PSMA(+) LNCaP tumors (dynamic PET, LNCaP tumor) is on record as 2.90 ± 0.46 %ID/g. For the same compound, the peak tumor uptake in the data set on PSMA(+) LNCaP tumors (dynamic PET) was 3.5-4.0 %ID/g. The “tumor-associated activity retained for up to 3 hours” value in the data set with PSMA(+) LNCaP tumors (static PET, LNCaP tumor) is recorded as 2.5-3.5 %ID/g. Further, in data set [1], the “stability with respect to changes in RCP” value is on record as “stable”.

As for ^68Ga-DFO-Nsucc-PSMA [^68Ga-4], the “LogD (n-octanol: PBS pH7.4)” value in “Lipophilicity” is recorded as −3.24 ± 0.05. For the same compound, the “radiotracer intact in soluble fraction of the blood pool” value in “Metabolism in vivo” came out at 100%. The “absolute tumor uptake, fold lower in comparison to ^68Ga-1” value in the data set with PSMA(+) LNCaP tumors (LNCaP tumor) is approximately 10 fold. The “specificity of tumor accumulation” value with PSMA(+) LNCaP tumors is “specific accumulation”. The “time of peak tumor uptake postadministration” value in the data set with PSMA(+) LNCaP tumors (dynamic PET, LNCaP tumor) lay within 5 to 10 min. Moreover, the peak tumor uptake with PSMA(+) LNCaP tumors (dynamic PET) was 3-4 %ID/g. Further, in the data set on PSMA(+) LNCaP tumors (static PET, LNCaP tumor), the “absolute tumor uptake after 3 hours postadministration” value is 0.8-1.2 %ID/g. Also, the “stability with respect to changes in RCP” value in data set [1] is recorded as “stable”.
